PMC3832383 (Drug Design, Development and Therapy, 2013)
In brackets after ≈: the same amount, converted by molar mass.

test system: P. falciparum strain NF54; assay: not given; conditions: unsynchronized NF54; cited from earlier work

Going from `O=C1C(O)=C([C@H]2CC[C@H](c3ccc(Cl)cc3)CC2)C(=O)c2ccccc21` [atovaquone] to `[H]/N=C(\N/C(=N/[H])Nc1ccc(Cl)cc1)NC(C)C` [proguanil], the IC50 rises from 0.38 ng/mL (≈ 0.00104 µM) to 440 ng/mL (≈ 1.73 µM) (1200-fold).

test system: Plasmodium falciparum strain NF54 (rings, trophozoites, schizonts); assay: In vitro assessment of stage-specific activity, synchronous cultures; assay type: cell-based; conditions: control drug; data not shown
Method in brief: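 P. falciparum NF54 synchronized by two 5% D-sorbitol treatments, with intervals set to give rings (>80%, ≤6 h old), trophozoites (≥80%, ≤20 h) or early schizonts (≤36 h). Stages were exposed 6 or 24 h to two-fold dilutions (final 250–7.81 ng/mL) in hypoxanthine-free medium, co-solvent <0.5%, then washed and assessed by [3H]hypoxanthine incorporation. Values are mean ± SD of 3–4 independent experiments.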

For `CCc1nc(N)nc(N)c1-c1ccc(Cl)cc1` [pyrimethamine], the “effect against ring and trophozoite stages” value was “ineffective”.

test system: P. falciparum strain NF54; assay: [3H]hypoxanthine incorporation assay, unsynchronized parasites; assay type: cell-based; conditions: Plasmodium falciparum, NF54, 72 h
Method in brief: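 Two ways of diluting the 10 mg/mL stock were compared. In one, the stock went straight into hypoxanthine-free medium. In the other, it was diluted 1/50 in co-solvent, then 1/100 and 1/2 in hypoxanthine-free medium.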

Going from `CCN(CC)Cc1cc(Nc2ccnc3cc(Cl)ccc23)ccc1O` [amodiaquine] to `COc1ccc2nc3cc(Cl)ccc3c(Nc3cc(CN4CCCC4)c(O)c(CN4CCCC4)c3)c2n1` [pyronaridine], the IC50 rises from 1.5 ng/mL (≈ 0.00422 µM) to 2.6 ng/mL (≈ 0.00502 µM) (1.7-fold).

`C[C@@H]1CC[C@H]2[C@@H](C)C(=O)O[C@@H]3O[C@@]4(C)CC[C@@H]1[C@]32OO4` [artemisinin] and `OC(c1cc(C(F)(F)F)nc2c(C(F)(F)F)cccc12)C1CCCCN1` (stereo not drawn) [mefloquine] are within 1.5-fold of each other in IC50: 3 ng/mL (≈ 0.0106 µM) for the first, 4.1 ng/mL (≈ 0.0108 µM) for the second.

First: Clc1ccc2c(N3CCN(CCCN4CCN(c5ccnc6cc(Cl)ccc56)CC4)CC3)ccnc2c1 [piperaquine]
Second: CCc1nc(N)nc(N)c1-c1ccc(Cl)cc1 [pyrimethamine]
The IC50 of the first is 2.6-fold higher: 7.8 ng/mL (≈ 0.0146 µM) for the first, 3 ng/mL (≈ 0.0121 µM) for the second.
